NSD2 inh – inhibitors of human histone methyltransferase NSD2 | O96028 | NSD2 peptide methylation, AlphaScreen, 120 min | inhibition, % at 12.5 µM | hit rate 0.54% among 310,000 | AID 743445; in the data active = inhibition above about 50%
Casp6 inh – inhibitors of human caspase-6; P55212; purified caspase-6, Z-VEID-R110 cleavage fluorescence; inhibition, % at 12.5 µM; hit rate 0.53% among 350,000;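 active = mean inhibition across replicates at least about 35%, with every replicate also reaching that limit, limit read from the data; inconclusive = only one of the two criteria met; inactive = neither criterion met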;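 note: 0% = median of neutral control wells and 100% = no fluorescence left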
Target sequence (P55212 24-179 limits assumed): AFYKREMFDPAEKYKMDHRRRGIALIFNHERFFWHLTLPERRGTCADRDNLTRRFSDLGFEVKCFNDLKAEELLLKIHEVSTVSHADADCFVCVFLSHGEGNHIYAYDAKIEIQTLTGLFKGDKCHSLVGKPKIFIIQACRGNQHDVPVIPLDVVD
Target sequence (P55212 194-293 limits assumed): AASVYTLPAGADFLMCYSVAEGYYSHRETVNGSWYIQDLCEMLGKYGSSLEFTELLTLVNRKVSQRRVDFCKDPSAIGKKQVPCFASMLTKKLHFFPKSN
esBAF inh – blocks esBAF chromatin remodeling in mouse ES cells; reporter increase, % at 12.5 µM; Bmi1-luciferase knock-in reporter, 24 h; 100% = twice the neutral-well signal; hit rate 2% among 350,000; in the data active = activation above about 40%; inconclusive = no clear call, values can overlap the other calls;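 note: 0% = median of the plate's neutral control wells and 100% = double that signal; a rise in the Bmi1 reporter signal indicates esBAF inhibition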
Xi reactivation – reactivates the inactive X chromosome in mouse fibroblasts. XiGFP mouse fibroblasts, % GFP-positive cells imaging, 3 d; cells co-treated with 5-aza-dC sensitizer; scaled so ellipticine positive control = 100%. hit rate 0.055% among 360,000. activation, % at 7.58 µM;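 active = mean normalized replicate activation at least 10% and every replicate at or above 10%; inconclusive = only one of the two criteria met; inactive = mean below 10% and not all replicates reach 10%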;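 note: 0% = median of on-plate neutral control wells and 100% = ellipticine 6 µM median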
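assay system = SV40-immortalized XiGFP fibroblast cells, line 68-5-11 | buffer or medium = DMEM plus 5-aza-dC sensitizer | doses = single-point pinned compound dosing | times = 3-day compound exposure, then 15 min fixation at room temperature | benchmarks = positive control ellipticine, 6 µM final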
MITF act – increases MITF-driven TRPM1 promoter luciferase signal; SK-MEL-5 TRPM1-promoter luciferase, 24 h; % of positive control, neutral wells = 0; activation, % at 12.5 µM; hit rate 0.75% among 300,000;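 active = mean activation of at least 80% with every replicate also reaching 80%; inconclusive = mean reaches 80% but some replicate falls short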;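 note: 0% = neutral control wells and 100% = parthenolide positive control wells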
Wnt act – Wnt/beta-catenin pathway activation; Wnt/beta-catenin reporter cell assay, activator, plate reader; activation, % at 9.35 µM; hit rate 1.2% among 300,000; AID 743398; in the data active = activation above about 30%, passing the limit was not always enough; inconclusive = no clear call, values can overlap the other calls;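 note: 0% = neutral control wells and 100% = positive control wells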
An asterisk follows results filed as active; ? = inconclusive; · = no result given. A selection: hits, their analogues and other compounds. The true share with any hit is near 3%.

SMILES | NSD2 inh | Casp6 inh | esBAF inh | Xi reactivation | MITF act | Wnt act
COc1ccccc1C(=O)Nc1ccc(Br)cc1C | -2.9 | 1.7 | 39.1 | 0.1 | 40.1 | 37.2*
O=C(Nc1ccc(N2CCOCC2)c(Cl)c1)c1cccnc1 | 0.5 | · | 26.7 | · | 37.6 | ·
CCc1ccc(NC(=O)c2onc(C)c2Cl)cc1 | · | 1.4 | 54.2* | 0.0 | 42.9 | 22.9
Cc1ccc2nc(NC(=O)CN3CCN(c4ccccn4)CC3)sc2c1 | -9.2 | -2.1 | 0.5 | 0.0 | -5.8 | 2.3
COc1cccc(C(=O)Nc2cccc(SC)c2)c1 | -3.6 | · | 60.4* | · | 80.5* | 5.0
O=C(NCCc1ccccc1)c1cccc([N+](=O)[O-])c1 | -1.0 | -2.8 | 56.3* | -0.1 | 94.4* | ·
CCc1nc2n(n1)C(O)c1cc([N+](=O)[O-])ccc1S2 (centres undefined) | -0.1 | 1.9 | · | 0.1 | · | 41.7*
COc1ccc(CN2C(=O)c3cccc4cccc(c34)C2=O)cc1 | · | -0.2 | · | -0.1 | -2.7 | 41.4*
Cc1oc(-c2ccccc2F)nc1CS(=O)CC(=O)NCc1ccc2c(c1)OCO2 (centres undefined) | · | 0.7 | -8.8 | 0.0 | · | 42.8*
C[C@H](CO)N1C[C@H](C)[C@H](CN(C)S(=O)(=O)c2ccc(F)cc2)Oc2ccc(NC(=O)CCC(F)(F)F)cc2CC1=O | · | 4.5 | -3.6 | -1.1 | · | ·
Nc1ccccc1C(=O)/C=C/c1ccc2c(c1)OCO2 | · | 0.9 | 73.0* | 0.1 | 85.3* | 35.1*
O=C(O)C[C@H]1C[C@H]2c3cc(NC(=O)Nc4ccc(F)cc4)ccc3O[C@H]2[C@H](CO)O1 | · | 1.4 | -1.5 | 0.1 | · | ·
COc1ccc(S(=O)(=O)Nc2ccc3c(c2)CC(=O)N([C@H](C)CO)C[C@@H](C)[C@@H](CN(C)Cc2ccc(Oc4ccccc4)cc2)O3)cc1 | · | · | -0.1 | -0.6 | · | ·
CN=Cc1sc2ccccc2c1O | 5.4 | -2.3 | 5.7 | · | -11.4 | -1.5
Cc1cccn2c(=O)c3cc(C(=O)NCCC4=CCCCC4)n(C)c3nc12 | · | 0.7 | 1.0 | 0.1 | 12.9 | 0.0
COc1ccc(C2CC(c3ccccc3)=NN2C(=S)Nc2ccccc2)cc1 (centres undefined) | -3.1 | 2.2 | 3.1 | 0.0 | 4.2 | 3.2
CO[C@@H]1CN(C)C(=O)c2ccc(NC(=O)c3nc4ccccc4s3)cc2OC[C@@H](C)N(Cc2cncnc2)C[C@@H]1C | · | · | · | 0.2 | · | ·
C[C@@H]1CCCCO[C@@H](CN(C)C)[C@H](C)CN([C@@H](C)CO)C(=O)c2cc(NS(=O)(=O)c3cn(C)cn3)ccc2O1 | · | -1.1 | · | 0.2 | · | ·
O=C(C[C@H]1C=C[C@@H](NC(=O)C2CCOCC2)[C@H](CO)O1)NCc1ccncc1 | · | 1.9 | 3.8 | 0.0 | · | ·
Cc1ccccc1C(=O)NC(=S)Nc1ncccn1 | -0.4 | 2.0 | 46.7* | 0.4 | 39.3 | 2.7
C[C@@H]1CN([C@H](C)CO)C(=O)c2cc(NC(=O)NC3CCCCC3)ccc2O[C@@H](C)CCCCO[C@@H]1CN(C)S(=O)(=O)c1cn(C)cn1 | · | 1.9 | -2.8 | 0.1 | · | ·
Cc1ccc2nc(-c3ccc(NC(=O)CN4CCN(c5ccccn5)CC4)cc3)sc2c1 | 4.4 | 0.6 | · | 0.0 | · | 35.8*
C[C@@H]1CCCCO[C@H](CN(C)C(=O)NC2CCCCC2)[C@H](C)CN([C@@H](C)CO)C(=O)c2cc(NC(=O)CCC(F)(F)F)ccc2O1 | · | 2.0 | -4.1 | 0.1 | · | ·
C=CCOc1c(OC)cc(/C=N/Nc2cccc(C(=O)O)c2)c(Br)c1Br | 11.1 | 42.6* | · | 1.1 | 53.7 | -7.6
C[C@@H]1CN([C@H](C)CO)C(=O)c2cc(NC(=O)Cc3cn(C)c4ccccc34)ccc2O[C@H]1CN(C)S(=O)(=O)c1ccc(Cl)cc1 | · | 0.5 | 0.9 | 1.0 | · | ·
SMILES | NSD2 inh | Casp6 inh | esBAF inh | Xi reactivation | MITF act | Wnt act
COc1ccccc1CNC(=O)Cn1cccc1C(=O)c1ccccc1 | 3.8 | 7.2 | 30.8 | 0.1 | 29.0 | 3.0
Cc1cccc(NC(=O)c2n[nH]c([N+](=O)[O-])c2Br)c1C | -20.0 | 4.1 | 12.8 | 0.0 | 78.9 | 44.5*
COc1ccc2c3c([nH]c2c1)[C@@H](CO)N(Cc1nccs1)CC31CCN(C(=O)C2CCOCC2)CC1 | · | -2.8 | · | 0.2 | · | ·
C[C@H](CO)N1C[C@H](C)[C@H](CN(C)C(=O)Cc2ccccc2)OCCCC[C@H](C)Oc2ccc(NC(=O)C3CCCCC3)cc2C1=O | · | · | 5.3 | 0.1 | · | ·
COCC(=O)Nc1ccc2c(c1)[C@H]1C[C@@H](CC(=O)NCc3ccc(Cl)cc3)O[C@@H](CO)[C@H]1O2 | · | · | 1.3 | 0.0 | · | ·
CC1(C)CSC(=NCCc2ccccc2)N1 | -2.3 | 1.6 | 44.6* | 0.2 | 17.5 | -2.1
O=C(CCC(=O)OCC(=O)c1cccc([N+](=O)[O-])c1)Nc1cccc(Cl)c1Cl | · | · | · | · | -7.1 | 40.1*
CC(=O)N(C)C[C@H]1Oc2ccc(N)cc2C(=O)N(C)C[C@@H]1C | · | · | · | 0.3 | · | ·
Cc1ccnc(NC(=S)NC(=O)c2cccs2)c1 | 2.7 | 0.8 | · | 0.1 | 65.2 | 34.3*
C[C@H](CO)N1C[C@H](C)[C@@H](CN(C)C(=O)C2CCC2)Oc2cc(C#Cc3ccncc3)ccc2S1(=O)=O | · | -0.2 | -2.6 | -0.1 | · | ·
COc1ccc(NC(=O)O[C@H]2[C@H](OC(=O)Nc3ccc4c(c3)OCO4)[C@H](OC(=O)Nc3ccc4c(c3)OCO4)[C@@H](OC)O[C@@H]2CO)cc1 | · | -2.2 | · | · | · | ·
O=C(C[C@H]1CC[C@H](NC(=O)CN2CCOCC2)[C@@H](CO)O1)NC1CCCCC1 | · | 1.2 | -6.1 | -1.4 | · | ·
O=C(c1ccc(F)cc1)N1CC(=O)N2[C@H](CO)[C@@H](c3ccc(C#Cc4ccc(F)cc4)cc3)[C@@H]2C1 | · | 0.9 | · | 0.0 | · | ·
c1ccc(-c2cnnc(-c3ccccn3)n2)cc1 | · | · | 27.7 | 0.1 | ? | ?
Cc1cccc(C(=O)N2CCCC(c3nc(-c4ccc(C)o4)no3)C2)c1 (centres undefined) | -2.2 | 5.3 | 50.6* | · | 54.5 | 12.0
CC(=O)N(C)C[C@H]1Oc2ccc(N(S(C)(=O)=O)S(C)(=O)=O)cc2C(=O)N(C)C[C@@H]1C | · | · | · | 0.2 | · | ·
Cc1cccc(NC(=O)c2cccnc2)c1C | 4.2 | -0.6 | 1.0 | 0.1 | 7.2 | -1.5
Cc1ccc(NC(=O)N2CCC(c3ccccc3)C2)cc1C (centres undefined) | -3.4 | -1.1 | 4.3 | 0.0 | 127.7* | 56.3*
C[C@@H]1CN([C@H](C)CO)C(=O)c2ccccc2-c2ccccc2CO[C@@H]1CN(C)C(=O)CCC(F)(F)F | · | · | · | 0.1 | · | ·
O=C(Nc1ccc2c(c1)OCCO2)c1ccc(Br)o1 | -2.7 | · | 17.4 | · | 48.4 | 54.5*
Cc1[nH]c2ccccc2c1C(=O)COC(=O)c1ccccc1O | -0.9 | 0.5 | 123.8* | 0.4 | 110.8* | -1.0
COc1ccc(Nc2nc(N)nc(CSc3nccn3C)n2)cc1 | 2.4 | 0.7 | · | 0.0 | 6.4 | 56.0*
Cc1cnc(C(=O)Nc2nnc(C3CC3)s2)cn1 | -5.0 | · | 32.8 | · | · | 16.2
N=C1C(c2nc3ccccc3s2)=C(O)CN1Cc1ccco1 | 2.9 | · | 52.6* | · | 88.4* | ·
CC(C)CC#Cc1ccc2c(c1)O[C@@H](CN(C)C(=O)c1cnccn1)[C@@H](C)CN([C@H](C)CO)S2(=O)=O | · | 1.3 | 0.8 | -1.8 | · | ·
COc1ccc(Cc2nc3ccc(C(=O)NCC(C)(C)OC)cc3o2)cc1 | · | -3.4 | 76.3* | 0.2 | 104.3* | 8.1
CCCN(C)C[C@@H]1OCCCC[C@@H](C)Oc2ccc(NS(=O)(=O)c3ccc(F)cc3)cc2C(=O)N([C@H](C)CO)C[C@@H]1C | · | 0.7 | -4.4 | 0.4 | · | ·
O=C(Nc1ccc(Cl)cc1)c1ccc(-c2ccccn2)s1 | -3.0 | -2.2 | ? | 0.1 | · | 38.6*
CC(C)(C)OC(=O)NNC(=S)NC1CCCCC1 | -0.3 | -3.7 | · | -0.2 | 3.6 | 45.6*
CCCN(C)C[C@@H]1OCCCC[C@H](C)Oc2ccc(NC(=O)Nc3ccc(C(F)(F)F)cc3)cc2C(=O)N([C@@H](C)CO)C[C@@H]1C | · | -3.0 | 0.2 | -0.1 | · | ·

Assay outcomes from PubChem BioAssay.
